According to article PMC4861071 (Chemical communications (Cambridge, England), 2016):
Read-outs that look alike come from different tables or passages of the source.

Columns and labels:
plasmid (pBR322) DNA = details: cited from earlier work
[1] = tested on: thioredoxin reductase (TrRx); assay: Thioredoxin reductase activity in treated Caki-1 cells; format: cell-based, human; details: 5 µM, 24 hour incubation
Summary of the method: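 Caki-1 cells were incubated with 5 µM test compound or 0.1% DMSO vehicle for 5, 12 and 24 h. Endogenous thioredoxin reductase activity was then assayed in soluble whole-cell lysates. Percent inhibition is relative to vehicle-treated cells at 24 h.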

[2] = tested on: human renal Caki-1 cancer cell line; assay: Cell viability; format: cell-based; details: read-out: IC50 Caki-1; 72 h incubation; dissolved in 1% DMSO, diluted with water
Summary of the method: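 Growth inhibition measured by BluePresto assay in human renal Caki-1 cancer cells, run in parallel with human colon HCT 116 and DLD1 cancer lines and non-tumorigenic HEK-293T cells. Cells were exposed to test compound for 72 h. Compounds were dissolved in 1% DMSO and diluted with water before addition to the culture medium. Cisplatin reference was dissolved in water.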

[3] = tested on: human renal Caki-1 cancer cell line; details: read-out: IC50 Caki-1; cisplatin dissolved in H2O; ref [24]; cited from earlier work
[4] = tested on: non-tumorigenic human embryonic kidney cell lines HEK-293T; details: read-out: IC50 HEK-293T; cisplatin dissolved in H2O; ref [24]; cited from earlier work

| Molecule | IC50 [2] [µM] | inhibition of thioredoxin reductase activity [1] [%] | other results |
| --- | --- | --- | --- |
| [Ru(p-cymene)Cl2(η^1-dppm)] [compound 9] | 35.6 ± 3.7 | 44 | interaction with plasmid DNA (plasmid (pBR322) DNA; ref [31]): weakly reduced supercoiling in plasmid DNA |
| N.N.[Cl][Pt][Cl] [cisplatin] |  |  | IC50 [3]: 29 ± 4.11 µM; IC50 [4]: 3.27 ± 0.13 µM |
| [Ru(p-cymene)Cl2(μ-dppm)AuCl] [compound 7] |  |  | interaction with plasmid (pBR322) DNA (plasmid (pBR322) DNA; previously described compounds, ref [26]): lack of interaction |

Second part, led by results:

| IC50 [2] [µM] | Molecule | inhibition of thioredoxin reductase activity [1] [%] | other results |
| --- | --- | --- | --- |
| 27.1 ± 2 | CC(C)c1cccc(C(C)C)c1-n1ccn(-c2c(C(C)C)cccc2C(C)C)[c]1=[Au][Cl] [compound 1, [(IPr)AuCl]] | 17 |  |
| 5.2 ± 0.9 | [Ru(p-cymene)Cl2(μ-dppm)Au(IPr)]ClO4 [compound 13] | 63 |  |
